Laboratory results published in ChEMBL document CHEMBL1129686, “(S)-(-)-5-ethynyl-3-(1-methyl-2-pyrrolidinyl)pyridine maleate (SIB-1508Y): a novel anti-parkinsonian agent with selectivity for neuronal nicotinic acetylcholine receptors” (J Med Chem, 1996).
“And” between values parts separate entries of the source, which are not always exact repeats. Identical values can stand only once.

Tests used:
[1] = target: Neuronal nicotinic acetylcholine receptor; test: Binding affinity at NAChRs was determined by measuring the displacement of ([3H]Nic) from a preparation of rat cortical membranes.; assay type: cell membranes, Membrane
[2] = species on record: Rattus norvegicus; test: The efficiency of the compound (300 micro M) to stimulate ([3H]DA) release; assay type: functional
[3] = target: Muscarinic acetylcholine receptor; test: Muscarinic acetylcholine receptor binding (rat cortical membranes) was determined by displacement of [3H]quinuclidinyl benzylate [3H]QNB)
[4] = target: T1, Nicotinic acetylcholine receptor alpha2/beta4 (Homo sapiens, UniProt P30926+Q15822); test: The compound was tested on recombinant human alpha2-beta4 cell lines of Human embryonic kidney for nicotinic acetylcholine receptor agonist functional potency
Method in brief: (§1)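 Stably transfected human recombinant NAChR cell lines: HEK293 for α2β4, α3β4, α4β4 and α4β2; human RD cells for fetal α1β1γδ muscle receptor. Agonist-evoked Ca2+ entry read as change in [Ca2+]i with fluo-3. Highest concentration tested 300 μM.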

[5] = target: T2, Neuronal acetylcholine receptor; alpha3/beta4 (Homo sapiens, UniProt P30926+P32297); test: The compound was tested on recombinant human alpha3-beta4 cell lines of Human embryonic kidney for nicotinic acetylcholine receptor agonist functional potency; method in brief: as §1
[6] = target: T3, Neuronal acetylcholine receptor; alpha4/beta4 (Homo sapiens, UniProt P30926+P43681); test: The compound was tested on recombinant human alpha4-beta4 cell lines of Human embryonic kidney for nicotinic acetylcholine receptor agonist functional potency; method in brief: as §1
Target sequence in this assay (P30926 whole entry): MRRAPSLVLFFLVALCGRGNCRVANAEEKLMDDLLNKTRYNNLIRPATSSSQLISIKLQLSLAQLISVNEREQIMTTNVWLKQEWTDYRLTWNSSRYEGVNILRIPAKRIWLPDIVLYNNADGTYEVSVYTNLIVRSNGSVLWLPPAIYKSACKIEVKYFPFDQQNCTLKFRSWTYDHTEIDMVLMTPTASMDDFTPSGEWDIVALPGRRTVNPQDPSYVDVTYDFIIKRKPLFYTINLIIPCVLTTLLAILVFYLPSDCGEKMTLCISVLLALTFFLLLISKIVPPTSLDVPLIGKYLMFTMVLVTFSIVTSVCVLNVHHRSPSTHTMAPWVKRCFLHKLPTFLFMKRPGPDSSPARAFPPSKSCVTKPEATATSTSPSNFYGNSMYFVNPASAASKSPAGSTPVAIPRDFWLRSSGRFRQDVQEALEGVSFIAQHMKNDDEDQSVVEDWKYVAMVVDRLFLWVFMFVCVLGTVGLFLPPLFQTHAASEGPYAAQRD
Target sequence in this assay (P43681 whole entry): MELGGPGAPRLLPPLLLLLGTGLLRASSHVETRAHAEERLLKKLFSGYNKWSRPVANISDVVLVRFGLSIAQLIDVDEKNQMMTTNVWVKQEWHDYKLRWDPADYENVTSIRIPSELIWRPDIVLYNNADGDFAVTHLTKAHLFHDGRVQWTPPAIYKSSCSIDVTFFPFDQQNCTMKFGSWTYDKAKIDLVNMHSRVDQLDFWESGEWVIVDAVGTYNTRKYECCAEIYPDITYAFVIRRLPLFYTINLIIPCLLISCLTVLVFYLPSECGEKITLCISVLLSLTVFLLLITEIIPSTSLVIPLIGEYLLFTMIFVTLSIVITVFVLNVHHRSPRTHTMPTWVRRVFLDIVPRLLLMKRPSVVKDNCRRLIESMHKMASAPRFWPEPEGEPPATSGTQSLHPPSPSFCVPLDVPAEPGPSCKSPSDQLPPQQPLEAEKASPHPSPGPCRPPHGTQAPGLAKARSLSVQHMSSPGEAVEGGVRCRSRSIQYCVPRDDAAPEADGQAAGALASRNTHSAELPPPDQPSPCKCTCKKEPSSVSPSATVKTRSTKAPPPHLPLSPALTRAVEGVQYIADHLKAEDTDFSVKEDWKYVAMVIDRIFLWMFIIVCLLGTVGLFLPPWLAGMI

[7] = target: T3, Neuronal acetylcholine receptor; alpha4/beta4; test: The compound was tested on recombinant human alpha4-beta4 cell lines of HUman embryonic kidney for nicotinic acetylcholine receptor agonist functional potency; method in brief: as §1
Target sequence in this assay (P43681 whole entry, looked up): as the sequence (P43681 whole entry) above
Target sequence in this assay (P30926 whole entry, looked up): as the sequence (P30926 whole entry) above

[8] = target: T1, Nicotinic acetylcholine receptor alpha2/beta4; test: The compound was tested on recombinant human alpha2-beta4 cell lines of HUman embryonic kidney for nicotinic acetylcholine receptor agonist efficacy
[9] = target: T2, Neuronal acetylcholine receptor; alpha3/beta4; test: The compound was tested on recombinant human alpha3-beta4 cell lines of HUman embryonic kidney for nicotinic acetylcholine receptor agonist functional potency; method in brief: as §1
[10] = target: Neuronal acetylcholine receptor; alpha4/beta2 (Homo sapiens, UniProt P17787+P43681); test: The compound was tested on recombinant human alpha4-beta2 cell lines of Human embryonic kidney for nicotinic acetylcholine receptor agonist functional potency; IA=inactive; method in brief: as §1
[11] = target: Acetylcholine receptor; alpha1/beta1/delta/gamma (Homo sapiens, UniProt P02708+P07510+P11230+Q07001); test: (§2) The compound was tested on recombinant human alpha-1-beta-1-gamma-delta cell lines of […] for nicotinic acetylcholine receptor agonist functional potency
[12] = target: Muscle-type nicotinic acetylcholine receptor; test: as §2

T2 sequence (P30926 whole entry): as above
T2 sequence (P32297 whole entry): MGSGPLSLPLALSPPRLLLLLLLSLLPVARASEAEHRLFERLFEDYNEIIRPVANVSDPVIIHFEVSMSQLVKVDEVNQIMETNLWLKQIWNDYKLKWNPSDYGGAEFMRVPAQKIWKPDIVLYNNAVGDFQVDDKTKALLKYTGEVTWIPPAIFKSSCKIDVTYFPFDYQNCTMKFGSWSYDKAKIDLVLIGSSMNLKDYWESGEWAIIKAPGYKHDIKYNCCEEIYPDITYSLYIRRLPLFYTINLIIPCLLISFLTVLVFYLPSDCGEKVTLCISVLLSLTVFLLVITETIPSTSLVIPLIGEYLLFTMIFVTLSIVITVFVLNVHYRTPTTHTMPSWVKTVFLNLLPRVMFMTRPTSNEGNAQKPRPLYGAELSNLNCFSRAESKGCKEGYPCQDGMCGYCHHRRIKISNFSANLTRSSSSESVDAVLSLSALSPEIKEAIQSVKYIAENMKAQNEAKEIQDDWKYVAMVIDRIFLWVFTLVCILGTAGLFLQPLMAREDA
T1 sequence (P02708 whole entry): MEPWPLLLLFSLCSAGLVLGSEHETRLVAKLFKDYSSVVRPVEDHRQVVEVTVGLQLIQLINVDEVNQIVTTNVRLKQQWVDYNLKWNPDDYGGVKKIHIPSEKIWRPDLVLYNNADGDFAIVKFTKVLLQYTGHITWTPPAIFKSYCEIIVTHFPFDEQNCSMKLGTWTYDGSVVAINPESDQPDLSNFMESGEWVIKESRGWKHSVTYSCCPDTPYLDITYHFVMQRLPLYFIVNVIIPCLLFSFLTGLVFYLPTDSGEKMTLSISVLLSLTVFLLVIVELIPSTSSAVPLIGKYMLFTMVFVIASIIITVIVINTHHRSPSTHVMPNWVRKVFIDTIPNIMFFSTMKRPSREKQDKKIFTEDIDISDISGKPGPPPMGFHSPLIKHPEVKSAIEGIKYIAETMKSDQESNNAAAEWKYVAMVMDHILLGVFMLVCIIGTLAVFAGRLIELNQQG
T1 sequence (P30926 whole entry): as the sequence (P30926 whole entry) above
Acetylcholine receptor; alpha1/beta1/delta/gamma, sequence (P02708 whole entry): as the sequence (P02708 whole entry) above
Acetylcholine receptor; alpha1/beta1/delta/gamma, sequence (P07510 whole entry): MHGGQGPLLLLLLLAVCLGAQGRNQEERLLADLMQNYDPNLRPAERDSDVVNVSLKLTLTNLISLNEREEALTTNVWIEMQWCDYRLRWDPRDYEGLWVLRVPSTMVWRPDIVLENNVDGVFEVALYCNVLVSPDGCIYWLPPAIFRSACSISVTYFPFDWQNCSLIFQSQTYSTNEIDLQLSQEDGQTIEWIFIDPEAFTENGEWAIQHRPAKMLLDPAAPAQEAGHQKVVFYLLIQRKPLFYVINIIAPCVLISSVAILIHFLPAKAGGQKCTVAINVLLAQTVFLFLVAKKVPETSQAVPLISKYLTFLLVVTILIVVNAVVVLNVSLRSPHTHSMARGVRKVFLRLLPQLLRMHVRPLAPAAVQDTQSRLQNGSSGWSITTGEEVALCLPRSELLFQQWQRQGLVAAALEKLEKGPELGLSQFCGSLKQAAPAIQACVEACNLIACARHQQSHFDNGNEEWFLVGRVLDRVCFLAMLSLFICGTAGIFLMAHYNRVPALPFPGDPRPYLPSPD
Acetylcholine receptor; alpha1/beta1/delta/gamma, sequence (P11230 whole entry): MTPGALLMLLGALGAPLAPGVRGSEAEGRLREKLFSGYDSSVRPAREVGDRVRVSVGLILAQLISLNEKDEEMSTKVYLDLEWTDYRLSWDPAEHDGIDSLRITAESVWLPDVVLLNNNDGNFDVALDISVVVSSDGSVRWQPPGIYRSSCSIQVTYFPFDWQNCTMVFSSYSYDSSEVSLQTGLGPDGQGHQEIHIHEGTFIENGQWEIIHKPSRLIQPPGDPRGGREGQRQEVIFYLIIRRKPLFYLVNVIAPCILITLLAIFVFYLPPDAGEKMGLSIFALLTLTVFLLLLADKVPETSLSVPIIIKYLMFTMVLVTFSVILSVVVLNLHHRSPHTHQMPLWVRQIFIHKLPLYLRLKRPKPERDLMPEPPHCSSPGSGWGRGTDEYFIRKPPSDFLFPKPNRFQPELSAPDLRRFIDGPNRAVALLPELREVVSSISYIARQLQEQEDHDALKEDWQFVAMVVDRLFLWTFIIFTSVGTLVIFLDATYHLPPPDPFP
Acetylcholine receptor; alpha1/beta1/delta/gamma, sequence (Q07001 whole entry): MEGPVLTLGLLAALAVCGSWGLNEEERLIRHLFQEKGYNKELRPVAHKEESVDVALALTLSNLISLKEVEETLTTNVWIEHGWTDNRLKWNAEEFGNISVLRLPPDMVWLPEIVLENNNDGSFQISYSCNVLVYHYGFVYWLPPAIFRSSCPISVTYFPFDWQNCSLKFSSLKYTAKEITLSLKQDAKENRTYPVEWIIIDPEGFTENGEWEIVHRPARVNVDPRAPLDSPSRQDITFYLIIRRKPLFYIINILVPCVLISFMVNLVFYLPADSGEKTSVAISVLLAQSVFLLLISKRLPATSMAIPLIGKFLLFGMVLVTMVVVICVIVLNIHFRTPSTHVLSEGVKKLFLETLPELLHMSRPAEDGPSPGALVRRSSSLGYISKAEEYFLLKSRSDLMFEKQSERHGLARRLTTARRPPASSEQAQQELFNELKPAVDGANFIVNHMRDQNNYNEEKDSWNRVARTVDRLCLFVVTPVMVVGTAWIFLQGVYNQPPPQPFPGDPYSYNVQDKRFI
Neuronal acetylcholine receptor; alpha4/beta2, sequence (P17787 whole entry): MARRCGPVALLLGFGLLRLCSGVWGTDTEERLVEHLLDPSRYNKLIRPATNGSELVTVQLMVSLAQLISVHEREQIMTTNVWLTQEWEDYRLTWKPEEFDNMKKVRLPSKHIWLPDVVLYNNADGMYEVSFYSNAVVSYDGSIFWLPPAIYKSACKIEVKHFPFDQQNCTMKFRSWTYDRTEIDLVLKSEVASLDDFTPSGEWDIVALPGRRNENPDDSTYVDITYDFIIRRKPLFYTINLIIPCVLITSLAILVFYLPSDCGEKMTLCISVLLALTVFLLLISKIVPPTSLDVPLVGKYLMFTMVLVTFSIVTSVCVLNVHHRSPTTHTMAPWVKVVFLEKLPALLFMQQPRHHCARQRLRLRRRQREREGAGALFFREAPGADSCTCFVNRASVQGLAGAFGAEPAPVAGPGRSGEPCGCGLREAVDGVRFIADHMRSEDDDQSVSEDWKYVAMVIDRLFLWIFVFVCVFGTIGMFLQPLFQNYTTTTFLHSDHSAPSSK
Neuronal acetylcholine receptor; alpha4/beta2, sequence (P43681 whole entry): as the sequence (P43681 whole entry) above

SMILES | IC50 [1] [µM] | Release [2] [%] | IC50 [3] [µM] | EC50 [4] | EC50 [5] | EC50 [6] | EC50 [7] | Efficacy [8] [%] | EC50 [9] [µM] | EC50 [10] | EC50 [11] | EC50 [12] [µM]
CCc1cncc(C2CCCN2C)c1 (stereo not given) | 0.011 | 27.5 | 5.8 |  |  |  |  |  |  |  |  | 
C#Cc1cncc([C@@H]2CCCN2C)c1 [ALTINICLINE] | 0.003 | 163 | 8.9 | 5 µM and 49 µM | 23 µM and 52 µM | 9 µM and 26 µM |  |  |  |  |  | 
CN1CCCC1c1cncc(Br)c1 (stereo not given) | 0.019 | 69 | 1.6 |  |  |  |  |  |  |  |  | 
C#Cc1cncc([C@H]2CCCN2C)c1 | 0.075 | 55 | 4.5 | 29 µM | 68 µM |  | 31 µM and 8 µM | 9 | 68 | Not Active |  | 
C#Cc1cncc(C2CCCN2C)c1 (stereo not given) | 0.0046 | 143 | 10.1 | 15 µM and 39 µM | 41 µM and 34 µM | 25 µM and 23 µM |  |  |  |  | 52 µM and 53 µM | 
CN1CCC[C@H]1c1cccnc1 [NICOTINE] |  |  |  | 10 µM |  |  |  |  |  |  |  | 65
